Our source for the Life span and ILS values is ChEMBL document CHEMBL1122809, “Improved synthesis and antitumor activity of 2-bromo-2'-deoxyadenosine” (1984).

Test [1] has as its system L1210. Put plainly: Antitumor activity expressed as life span was determined against inoculated L1210 leukemia cells (1*10e5) in mice by 11.3 mg/kg dosage of compound (qd (x 3), for days 1, 4, 7). It counts as functional, Mus musculus. Summed up:
(§1)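 Female mice (~18 g, housed six per cage) received L1210 cells intraperitoneally on day 0. Drug was made fresh and injected at 0.01 mL/g; the stated dose is per injection. Controls received the same volume of 0.154 M NaCl. Survival was followed, with deaths assigned to tumour by necropsy or to drug toxicity by set criteria. Life span is given as mean ± SD.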

Test [2] concerns L1210. The test can be described thus: Antitumor activity expressed as life span was determined against inoculated L1210 leukemia cells (1*10e5) in mice by 11.3 mg/kg dosage of compound (qd (x 3), for days 1, 4, 7,10,13,16). It counts as functional, Mus musculus. In short, it runs like this: as §1
Test [3] deals with L1210. The test can be described thus: Antitumor activity expressed as life span was determined against inoculated L1210 leukemia cells (1*10e5) in mice by 45 mg/kg dosage of compound (qd (x 3), for days 1,5,9). Type of test: functional, Mus musculus. Summed up: as §1
Test [4] concerns L1210. The test can be described thus: Antitumor activity expressed as life span was determined against inoculated L1210 leukemia cells (1*10e6) in mice by 11.3 mg/kg dosage of compound (qd (x 3), for days 1, 4, 7). Type of test: functional, Mus musculus. Summed up:
as §1

In test [5] the test system is L1210. The test can be described thus: Antitumor activity expressed as life span was determined against inoculated L1210 leukemia cells (1*10e6) in mice by 110 mg/kg dosage of compound (qd (x 3), for days 1- 7). Type of test: functional, Mus musculus. Summed up: as §1
Test [6] has as its system L1210. Put plainly: Antitumor activity expressed percentage increase in life span was determined against inoculated L1210 leukemia cells (1*10e5) in mice by 5.6 mg/kg dosage of compound (qd (x 3), for days 1,5,9). As to conditions: Mus musculus. It counts as functional. In short, it runs like this: (§2)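 L1210 cells were given intraperitoneally to female mice (~18 g). Freshly prepared drug was injected at 0.01 mL/g, dose per injection, and saline-injected controls were run. The end point was duration of survival. ILS was calculated as percent increase in mean life span over controls. Mice surviving 60 days or more counted as long-term survivors, scored as 60 days.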

Test [7] has as its system L1210. Put plainly: Antitumor activity expressed as life span was determined against inoculated L1210 leukemia cells (1*10e6) in mice by 22.5 mg/kg dosage of compound (qd (x 3), for days 1, 4, 7). It counts as functional, Mus musculus. Summed up:
as §1

For test [8], the system named is L1210. Put plainly: Antitumor activity expressed as life span was determined against inoculated L1210 leukemia cells (1*10e6) in mice by 22.5 mg/kg dosage of compound (qd (x 3), for days 1, 4, 7,10,13,16). It counts as functional, Mus musculus. In short, it runs like this:
as §1

The test system of test [9] is L1210. The test can be described thus: Antitumor activity expressed percentage increase in life span was determined against inoculated L1210 leukemia cells (1*10e5) in mice by 22.5 mg/kg dosage of compound (qd (x 3), for days 1, 4, 7,10,13,16). Type of test: functional. Particulars: Mus musculus. In short, it runs like this:
as §2

Test [10] relates to L1210. The test can be described thus: Antitumor activity expressed percentage increase in life span was determined against inoculated L1210 leukemia cells (1*10e5) in mice by 45 mg/kg dosage of compound (qd (x 3), for days 1, 4, 7). It counts as functional. Particulars: Mus musculus. Summed up: as §2
Test [11] deals with L1210. Put plainly: Antitumor activity expressed percentage increase in life span was determined against inoculated L1210 leukemia cells (1*10e6) in mice by 30 mg/kg dosage of compound (qd (x 3), for days 1- 7). Particulars: Mus musculus. Type of test: functional. Summed up: as §2
For test [12], the system named is M5076. Put plainly: Antitumor activity was evaluated by measuring mean life span in tumor (M5076) inoculated mice at 22.5 mg/kg (qd3hx8),days 1-34. Type of test: functional, Mus musculus. In short, it runs like this:
(§3)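 Female mice of about 18 g received subcutaneous M5076 implants matching those used for serial passage. Drug was freshly prepared and injected at 0.01 mL/g every 3 h (×8) on every 3rd day from day 1 to day 34, with the dose stated per injection. Controls received 0.154 M NaCl. Groups held 18 mice (11 in one group). Mean life span was reported as mean ± SD, and tumor volume was also assessed.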

In test [13] the test system is M5076. The test can be described thus: Antitumor activity was evaluated by measuring mean life span in tumor (M5076) inoculated mice at 5.6 mg/kg (qd3hx8),days 1-34. Type of test: functional, Mus musculus. Summed up:
as §3

Test [14] has as its system L1210. The test can be described thus: Antitumor activity expressed percentage increase in life span was determined against inoculated L1210 leukemia cells (1*10e6) in mice by 50 mg/kg dosage of compound (qd (x 3), for days 1- 7). It counts as functional. As to conditions: Mus musculus. Summed up:
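Female mice of about 18 g (BDF1, DBA/2 or C57Bl/6 stocks used) were inoculated intraperitoneally with 1 × 10^6 L1210 cells. Freshly prepared drug was given once daily from about 24 h after inoculation at 0.01 mL/g, with the dose stated per injection. Controls received 0.154 M NaCl, and groups held 6 mice. %ILS was taken from mean survival, with mice alive at 60 days or more counted as 60 days.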

Test [15] concerns L1210. The test can be described thus: Antitumor activity expressed as life span was determined against inoculated L1210 leukemia cells (1*10e6) in mice by 50 mg/kg dosage of compound (qd (x 3), for days 1- 7). Type of test: functional, Mus musculus. Summed up:
as §1

Test [16] concerns L1210. Put plainly: Antitumor activity expressed as life span was determined against inoculated L1210 leukemia cells (1*10e6) in mice by 70 mg/kg dosage of compound (qd (x 3), for days 1- 7). It counts as functional, Mus musculus. In short, it runs like this:
as §1

A further test concerns B16 melanoma (mouse). Put plainly: Antitumor activity expressed percentage increase in life span was determined against inoculated B16 melanoma in mice by 22.5 mg/kg dosage of compound (qd3hx8), for days 1,4,7,10,13,16.

One may read the ILS as the gain in survival time of treated over control animals, in per cent. Low readings indicate a small benefit in survival, high ones a large benefit in survival. Take `Nc1nc(Br)nc2c1ncn2[C@H]1C[C@H](O)[C@@H](CO)O1`: the Life span with L1210 [1] is 14.33 days; in the test on L1210 [2] it was 18.67 days; with L1210 [3], 37.73 days; in the test with L1210 [4], 12.92 days; with L1210 [5], 4.17 days; in the test on L1210 [7], 15 days. Besides, the Life span in the test on L1210 [8] was determined as 16.08 days; in the test on M5076 [12] it was 46.41 days; in the test with M5076 [13] it was 34.44 days; in the test with L1210 [15], 9 days; in the test with L1210 [16] it was 7 days. Moreover, the ILS at 5.6 mg/kg in the test on L1210 [6] was determined as 59%. The ILS at 22.5 mg/kg in the test with L1210 [9] is 153%; in the test on B16 melanoma (mouse) it was 10%. The compound further displayed an ILS at 45 mg/kg with L1210 [10] of 417%. For the same compound, the ILS at 30 mg/kg in the test on L1210 [11] stood at 21%. The ILS at 50 mg/kg in the test with L1210 [14] amounted to 42%.
